In ChEMBL document CHEMBL1139471, “Antitumor polycyclic acridines. 17. Synthesis and pharmaceutical profiles of pentacyclic acridinium salts designed to destabilize telomeric integrity” (J Med Chem, 2005):
pIC50: −log10 of the molar value.

Columns and labels:
[1] = Inhibition of telomerase by TRAP assay; design: species or system Homo sapiens
[2] = Growth inhibition of NCI60 cell panel; format: functional; settings: Homo sapiens
In short: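 NCI 60 human tumor cell panel with a 2-day drug exposure; mean GI50 reported.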

[3] = Selectivity index, ratio of mean GI50 for NCI60 cell panel to IC50 for telomerase; format: functional, Homo sapiens
In short: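 Selectivity index calculated as mean GI50 (NCI 60 panel, 2-day exposure) divided by the telomerase IC50 from the TRAP assay.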

[4] = Stability in RPMI tissue culture medium at 37 degC after 72 hrs; format: ADME
In short: (§1)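 Drug at 10 μM in RPMI containing 10% FBS without cells, held at 37 °C up to 72 h. Monitored by absorbance at λmax and spectrum shape, and by HPLC of aliquots for loss of parent and appearance of new peaks. LC-MS run on the 72 h sample.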

[5] = Stability in RPMI tissue culture medium at 37 degC incubated with human MCF7 cells at 0.5 uM after 72 hrs; format: ADME, cell-based; settings: read-out: Stability
In short: (§2)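 A549 or MCF-7 cells seeded at 5 × 10^5 per flask and attached overnight in RPMI with 10% serum at 37 °C. Medium then replaced with medium containing 0.5 μM drug. Medium sampled in triplicate at 0, 24, 48 and 72 h, deproteinized with acetonitrile. Isocratic C18 HPLC, fluorescence detection ex 483/em 543 nm. Drug peak height given as % of time zero; mean and SD of two flasks.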

[6] = Metabolic stability in Sprague-Dawley rat liver microsomes assessed as drug remaining after 4 hrs
[7] = Aqueous solubility at 25 degC; format: physicochemical; settings: water
[8] = test system: Liver microsomes; assay: Metabolic stability in Sprague-Dawley rat liver microsomes at 2 uM after 4 hrs; format: ADME, Microsome
In short: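 Pooled male Sprague-Dawley rat liver microsomes (0.5 mg/mL protein) in 100 mM potassium phosphate pH 7.4 with 5 mM MgCl2 and 1 mM NADPH. Drug at 2 μM final, diluted from a DMSO stock, incubated 4 h at 37 °C. Stopped with cold acetonitrile, then reverse-phase C18 HPLC of the parent peak. Controls: P450-null human lymphoblast microsomes for protein binding; DF 203 for microsomal activity.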

[9] = test system: A549; assay: Stability in RPMI tissue culture medium at 37 degC incubated with human A549 cells at 0.5 uM after 72 hrs; format: ADME, cell-based; settings: a549, 72 h; in short: as §2
[10] = Stability in RPMI tissue culture medium at 37 degC at 10 uM after 72 hrs; format: ADME; in short: as §1

| SMILES | pIC50 [1] | GI50 [2] | Selectivity index [3] | also measured |
| --- | --- | --- | --- | --- |
| COC(=O)CCc1ccc2c(c1)c1cccc3c1c([n+]2C)-c1ccccc1N3C | 5.52 |  |  |  |
| CC(=O)OCCCc1cc2c3c([n+](C)c4ccc(CCCOC(C)=O)cc4c3c1)-c1ccccc1N2C.[I-] | 5.49 | 3.8 µM | 1.2 |  |
| COc1cc2c3c([n+](C)c4ccc(/C=C/C(=O)N5CCOCC5)cc4c3c1)-c1ccccc1N2C |  | 9.33 µM |  |  |
| COc1cc2c3c([n+](C)c4ccccc4c3c1)-c1ccc(/C=C/C(=O)N3CCOCC3)cc1N2C.[I-] | 5.66 | 43.7 µM | 2 |  |
| COc1cc2c3c([n+](C)c4ccccc4c3c1)-c1ccc(/C=C/C(=O)N3CCN(C(C)=O)CC3)cc1N2C |  | 93.3 µM |  |  |
| COC(=O)/C=C/c1ccc2c(c1)N(C)c1cc(OC)cc3c1c-2[n+](C)c1ccccc31 | < 6.00 | 4.58 µM |  |  |
| CC(=O)OCCCc1ccc2c(c1)N(C)c1cc(CCCOC(C)=O)cc3c1c-2[n+](C)c1ccccc31.[I-] | 5.64 | 3.31 µM | 1.45 |  |
| CN1c2ccccc2-c2c3c1cc(/C=C/C(=O)N1CCOCC1)cc3c1cc(Cl)ccc1[n+]2C |  | 12 µM |  |  |

More lines, in order of rising pIC50 [1], values ahead:

| pIC50 [1] | SMILES | GI50 [2] | Selectivity index [3] | also measured |
| --- | --- | --- | --- | --- |
| 6.42 | CN1c2ccccc2-c2c3c1cccc3c1ccccc1[n+]2C.[I-] | 1.29 µM | 3.4 |  |
| 6.42 | CC(=O)Nc1ccc2c3cccc4c3c([n+](C)c2c1)-c1ccccc1N4C.[I-] | 12 µM | 31.6 | Stability [4]: Stable; remaining at 72 h, 0.5 µM [5]: 43%; remaining at 4 h [6]: 69% |
| 6.42 | CC(=O)OCCCc1cc2c3c([n+](C)c4ccc(/C=C/C(=O)N5CCOCC5)cc4c3c1)-c1ccccc1N2C.[I-] | 27.5 µM | 72.4 | Activity [9]: Not Active; Activity [10]: Not Active |
| 6.43 | CN1c2ccccc2-c2c3c1cccc3c1cc(/C=C/C(=O)N3CCOCC3)ccc1[n+]2C.[I-] | 68 µM | 183 | solubility [7]: 1000 µM; Stability [4]: Stable; Activity [8]: 66% |
| 6.48 | COS(=O)(=O)[O-].Cc1cc2c3c([n+](C)c4ccc(F)cc4c3c1)-c1cc(F)ccc1N2C | 13.2 µM | 40 | solubility [7]: 5000 µM; Stability [4]: Stable; remaining at 4 h [6]: 81% |
| 6.60 | COS(=O)(=O)[O-].Cc1ccc2c(c1)-c1c3c(cc(C)cc3c3cc(C)ccc3[n+]1C)N2C | 0.41 µM | 1.8 |  |
| 6.70 | COC(=O)/C=C/c1ccc2c(c1)c1cccc3c1c([n+]2C)-c1ccccc1N3C |  |  |  |
